Laboratory results: ChEMBL document CHEMBL3243974, “Cyclic analogues of luteinizing hormone-releasing hormone with significant biological activities” (1978)

What was measured:
Type in all cases: functional
[1] = organism: Rattus norvegicus; experiment: Stimulation of luteinizing hormone release in ovariectomized rat assessed as serum luteinizing hormone level at 250 ng pretreated with estrogen and progesterone by radioimmunoassay relative to control
Outline: (§1)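 Ovariectomized rats pretreated with estrogen and progesterone, then given peptide at two doses (250 and 1000 ng). Saline alone and synthetic LH-RH at 2.5 and 10 ng served as comparators. Serum LH was measured by radioimmunoassay and reported in ng/mL ± SE.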

[2] = organism: Rattus norvegicus; experiment: Stimulation of luteinizing hormone release in ovariectomized rat assessed as serum luteinizing hormone level at 1000 ng pretreated with estrogen and progesterone by radioimmunoassay relative to control; outline: as §1
[3] = organism: Rattus norvegicus; experiment: Stimulation of luteinizing hormone release in ovariectomized rat at 1000 ng pretreated with estrogen and progesterone by radioimmunoassay relative to LH-RH
Outline: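 Ovariectomized rats primed with estrogen and progesterone received peptide at 250 and 1000 ng, with saline and synthetic LH-RH (2.5 and 10 ng) as references. Serum LH was measured by radioimmunoassay. Activity is expressed as % of synthetic LH-RH (taken as 100) with 95% confidence limits.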

SMILES	Activity [1] [ng/mL]	Activity [2] [ng/mL]	Activity [3] [%]
CC(C)C[C@@H]1NC(=O)[C@@H](C)NC(=O)[C@H](Cc2ccc(O)cc2)NC(=O)[C@H](CO)NC(=O)[C@H](Cc2c[nH]c3ccccc23)NC(=O)[C@H](Cc2cnc[nH]2)NC(=O)CCCCCNC(=O)CNC(=O)[C@@H]2CCCN2C(=O)[C@H](CCCNC(=N)N)NC1=O	151.02	315.81	0.65
CC(C)C[C@@H]1NC(=O)[C@@H](C)NC(=O)[C@H](Cc2ccc(O)cc2)NC(=O)[C@H](CO)NC(=O)[C@H](Cc2c[nH]c3ccccc23)NC(=O)[C@H](Cc2cnc[nH]2)NC(=O)CCNC(=O)CNC(=O)[C@@H]2CCCN2C(=O)[C@H](CCCNC(=N)N)NC1=O	206.67	364.59	1.2
CC(C)C[C@H](NC(=O)[C@@H](C)NC(=O)[C@H](Cc1ccc(O)cc1)NC(=O)[C@H](CO)NC(=O)[C@H](Cc1c[nH]c2ccccc12)NC(=O)[C@H](Cc1cnc[nH]1)NC(=O)CCN)C(=O)N[C@@H](CCCNC(=N)N)C(=O)N1CCC[C@H]1C(=O)NCC(=O)O	80.74	65.69	<0.01
